Experimental data published in ChEMBL document CHEMBL5149972, “Novel Antimalarial Tetrazoles and Amides Active against the Hemoglobin Degradation Pathway in Plasmodium falciparum” (J Med Chem, 2021).
pEC50, pIC50: −log10 of the molar value. In brackets after ≈: the same amount, converted by molar mass. Activity calls are given as the source filed them. The calls are words filed in the database; no cut-off is given here.

Key:
Plasmodium falciparum [1] = assay: Antiplasmodial activity against asexual blood stage Plasmodium falciparum 3D7 infected in human RBC assessed as parasite growth inhibition incubated for 72 hrs by SYBR Green dye based fluorescence assay; type: functional, organism-based; conditions: Plasmodium falciparum, 3D7, Erythrocyte, 72 h
Method in brief: (§1)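 Blood-stage cultures at 2% hematocrit, human O+ RBCs, RPMI 1640 + 25 mM HEPES, 0.5% Albumax-I, 23 mM bicarbonate, 92 μM hypoxanthine. Start at 0.5% parasitemia; 72 h at 37°C, 5% CO₂; freeze-thaw, then SYBR Green in saponin/Triton lysis buffer, 4 h RT dark; fluorescence ex 485/em 535 nm. 10-point curves, technical duplicates or triplicates, final 0.5% DMSO; four-parameter fit gives EC₅₀; mean ± std dev of biological replicates.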

HepG2 = assay: (§2) Cytotoxicity against human HepG2 cells assessed as reduction in cell viability incubated for 72 hrs by CellTiter-Glo assay; type: toxicity, cell-based; conditions: hepg2, 72 h
Plasmodium falciparum [2] = assay: Antiplasmodial activity against drug resistant Plasmodium falciparum Dd2 infected in human RBC assessed as parasite growth inhibition incubated for 72 hrs by SYBR Green dye based fluorescence assay; type: functional, organism-based; conditions: Plasmodium falciparum, Dd2, Erythrocyte, 72 h; method in brief: as §1
[3] = Metabolic stability in human liver microsomes assessed as intrinsic clearance per mg of protein at 1 uM incubated for 60 mins presence of NADPH regenerating buffer system by LC-MS analysis; type: ADME, Microsome; conditions: 1 h
[4] = Kinetic solubility of compound in PBS at pH 2 by HPLC analysis; type: physicochemical; conditions: read-out: Kinetic_solubility
[5] = Kinetic solubility of compound in PBS at pH 6.5 by HPLC analysis; type: physicochemical; conditions: read-out: Kinetic_solubility
Plasmodium berghei = assay: Antiplasmodial activity against liver stage Plasmodium berghei ANKA expressing GFP-Luc-SMCO infected in human HepG2-A16-CD81EGFP cells assessed as reduction in liver-stage development of luciferase-expressing parasite by luciferase reporter gene based bioluminescence assay; type: functional, organism-based
Method in brief: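 Pb-Luc (P. berghei ANKA-GFP-Luc-SMCON) sporozoites infect HepG2-A16-CD81EGFP cells in phenol red-free DMEM with 5% FBS, glutamine, penicillin/streptomycin; compounds scored for blocking liver-stage development by luciferase signal.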

Plasmodium falciparum [6] = assay: Antiplasmodial activity against Plasmodium falciparum mature stage V gametocyte assessed as inhibition of male gametocyte formation at 25 uM by luciferase reporter assay; type: functional, organism-based
Plasmodium falciparum [7] = assay: Antiplasmodial activity against Plasmodium falciparum mature stage V gametocyte assessed as inhibition of female gametocyte formation by luciferase reporter assay; type: functional, organism-based
[8] = as §2; type: toxicity, cell-based; conditions: HepG2 cells
Plasmodium falciparum [9] = assay: Antiplasmodial activity against Plasmodium falciparum 3D7 infected in human RBC assessed as parasite growth inhibition incubated for 48 hrs by 3H-hypoxanthine incorporation assay; type: functional, organism-based; conditions: 3D7, Erythrocyte
Plasmodium falciparum [10] = assay: Antiplasmodial activity against Plasmodium falciparum 3D7 assessed as parasite growth inhibition incubated for 48 hrs followed by compound washout further infected in RBC cells for 28 days by hemocrit analysis; type: functional, organism-based
Plasmodium falciparum [11] = assay: Antiplasmodial activity against Plasmodium falciparum NF54 infected in human RBC assessed as parasite growth inhibition incubated for 72 hrs by SYBR Green dye based fluorescence assay; type: functional, organism-based; conditions: NF54, Erythrocyte
Plasmodium falciparum [12] = assay: Antiplasmodial activity against chloroquine and pyrimethamine resistant Plasmodium falciparum K1 infected in human RBC assessed as parasite growth inhibition incubated for 72 hrs by SYBR Green dye based fluorescence assay; type: functional, organism-based; conditions: K1, Erythrocyte
Plasmodium falciparum [13] = assay: Antiplasmodial activity against chloroquine and pyrimethamine resistant Plasmodium falciparum 7G8 infected in human RBC assessed as parasite growth inhibition incubated for 72 hrs by SYBR Green dye based fluorescence assay; type: functional, organism-based; conditions: 7G8, Erythrocyte
Plasmodium falciparum [14] = assay: Antiplasmodial activity against chloroquine, atovaquone and pyrimethamine resistant Plasmodium falciparum TM90C2B infected in human RBC assessed as parasite growth inhibition incubated for 72 hrs by SYBR Green dye based fluorescence assay; type: functional, organism-based; conditions: Erythrocyte
Plasmodium falciparum [15] = assay: Antiplasmodial activity against piperaquine and pyrimethamine resistant Plasmodium falciparum RF12 infected in human RBC assessed as parasite growth inhibition incubated for 72 hrs by SYBR Green dye based fluorescence assay; type: functional, organism-based; conditions: RF12, Erythrocyte
Plasmodium falciparum [16] = assay: Antiplasmodial activity against chloroquine and pyrimethamine resistant Plasmodium falciparum Dd2 infected in human RBC assessed as parasite growth inhibition incubated for 72 hrs by SYBR Green dye based fluorescence assay; type: functional, organism-based; conditions: Dd2, Erythrocyte
Method in brief: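 O+ human RBCs at 2% hematocrit and 0.5% starting parasitemia, in RPMI 1640 with 25 mM HEPES, 0.5% Albumax-I, bicarbonate and hypoxanthine. Serial dilutions in triplicate, 0.5% DMSO final, 72 h at 37°C, 5% CO2. Frozen at −80°C, lysed with SYBR Green in saponin/Triton buffer for 4 h in the dark. Ex 485/em 535 nm. EC50 from four-parameter fit; biphasic fit where curves were biphasic.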

Plasmodium falciparum [17] = assay: Antiplasmodial activity against chloroquine resistant Plasmodium falciparum Dd2-GC03 mutant replaced with 3D7 pfcrt sequence at endogenous pfcrt Dd2 locus infected in human RBC assessed as parasite growth inhibition incubated for 72 hrs by SYBR Green dye based fluorescence assay; type: functional, organism-based; conditions: Erythrocyte
Method in brief: (§3)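 Gene-edited Dd2 lines with the endogenous pfcrt locus replaced by zinc-finger nuclease editing. Concentration-response curves run with technical duplicates at each concentration; values are the average of two biological replicates, with std dev given where more replicates were collected.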

Plasmodium falciparum [18] = assay: (§4) Antiplasmodial activity against chloroquine resistant Plasmodium falciparum Dd2-Dd2 mutant replaced with recombinant Dd2 sequence at endogenous pfcrt Dd2 locus infected in human RBC assessed as parasite growth inhibition incubated for 72 hrs by SYBR Green dye based fluorescence assay; type: functional, organism-based; conditions: Erythrocyte; method in brief: as §3
Plasmodium falciparum [19] = assay: as §4, with “chloroquine and piperaquine” for “chloroquine”, “Dd2-M343L” for “Dd2-Dd2”, “with endogenous pfcrt locus with the” for “with”, “sequence and the PPQ resistance-conferring M343L” for “sequence”; type: functional, organism-based; conditions: Erythrocyte; method in brief: as §3
Plasmodium falciparum [20] = assay: Antiplasmodial activity against lab-derived […] resistant Plasmodium falciparum Dd2-PfeEF2 mutant infected in human RBC assessed as parasite growth inhibition incubated for 72 hrs by SYBR Green dye based fluorescence assay; type: functional, organism-based; conditions: Erythrocyte
Plasmodium falciparum [21] = assay: Antiplasmodial activity against lab-derived MMV390048 resistant Plasmodium falciparum Dd2-Pfpi4K mutant infected in human RBC assessed as parasite growth inhibition incubated for 72 hrs by SYBR Green dye based fluorescence assay; type: functional, organism-based; conditions: Erythrocyte
Plasmodium falciparum [22] = assay: Antiplasmodial activity against lab-derived DSM265 resistant Plasmodium falciparum Dd2-PfDHODH mutant infected in human RBC assessed as parasite growth inhibition incubated for 72 hrs by SYBR Green dye based fluorescence assay; type: functional, organism-based; conditions: Erythrocyte
Plasmodium falciparum [23] = assay: Antiplasmodial activity against lab-derived ELQ300 resistant Plasmodium falciparum Dd2-PfCytB mutant infected in human RBC assessed as parasite growth inhibition incubated for 72 hrs by SYBR Green dye based fluorescence assay; type: functional, organism-based; conditions: Erythrocyte
Hemozoin = assay: Inhibition of Beta-hematin assessed as bis-pyridyl-Fe(III)PPIX complex formation incubated for 5 hrs by NP40 detergent-mediated colorimetric assay
[24] = Inhibition of hemozoin formation in sorbitol-synchronized early ring stage plasmodium falciparum NF54 trophozoites assessed as fold increase in free heme-Fe level at 3 times EC50 incubated for 32 hrs by flow cytometry analysis; type: functional
Method in brief: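 Trophozoites were saponin-released (0.05%), PBS-washed, counted by flow cytometry, then hypotonically lysed and sonicated. Heme was fractionated with HEPES, SDS, pyridine and NaOH and read as Fe(III)heme–pyridine absorbance against a heme standard curve (fg/cell). Three biological replicates; Student's t-test.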

Plasmodium falciparum [25] = assay: Antiplasmodial activity against Plasmodium falciparum NF54 expressing transgenic luciferase assessed as parasite kill rate at trophozoite stage incubated for 72 hrs by bioluminescence relative rate of kill (BRRoK) assay; type: functional, organism-based; conditions: RBC
Plasmodium falciparum [26] = assay: Antiplasmodial activity against Plasmodium falciparum NF54 expressing transgenic luciferase assessed as parasite kill rate at trophozoite stage incubated for 6 hrs by bioluminescence relative rate of kill (BRRoK) assay; type: functional, organism-based; conditions: RBC
Plasmodium falciparum [27] = assay: Inhibition of hemozoin formation in sorbitol-synchronized early ring stage plasmodium falciparum NF54 trophozoites assessed as increase in free heme level at 0.5 to 3 times EC50 incubated for 32 hrs by flow cytometry analysis; type: functional; conditions: DDE = dose-dependent effect
Plasmodium falciparum [28] = assay: Inhibition of hemozoin formation in sorbitol-synchronized early ring stage plasmodium falciparum NF54 trophozoites assessed as increase in free heme-Fe level at 0.5 to 3 times EC50 incubated for 32 hrs by flow cytometry analysis; type: functional; conditions: DDE = dose-dependent effect
Plasmodium falciparum [29] = assay: Inhibition of hemozoin formation in sorbitol-synchronized early ring stage plasmodium falciparum NF54 trophozoites assessed as decrease in free hemozoin level at 0.5 to 3 times EC50 incubated for 32 hrs by flow cytometry analysis; type: functional; conditions: DDE = dose-dependent effect
Plasmodium falciparum [30] = assay: Inhibition of hemozoin formation in sorbitol-synchronized early ring stage plasmodium falciparum NF54 trophozoites assessed as decrease in free hemozoin-Fe level at 0.5 to 3 times EC50 incubated for 32 hrs by flow cytometry analysis; type: functional; conditions: DDE = dose-dependent effect

With Cc1ccccc1N(C)C(=O)C(c1cccnc1)N(Cc1cc(C(F)(F)F)ccc1F)C1CC1 (racemic) the pEC50 (Plasmodium falciparum [1]) was 6.51, the CC50 (HepG2) was > 30 µM and the pEC50 (Plasmodium falciparum [2]) was 6.34. The CLH [3] was 548 µL/min/mg, the solubility kinetic [4] was > 47 µg/mL and the solubility kinetic [5] was 1.5 µg/mL (≈ 3.18 µM). The pEC50 (Plasmodium berghei) was 5.15, the pEC50 (Plasmodium falciparum [6]) was 4.22 and the pEC50 (Plasmodium falciparum [7]) was < 4.60.
Cc1ccccc1-n1nnnc1C(c1cncnc1)N(Cc1cccc(C(F)(F)F)c1)C1CC1 (racemic) gave a pEC50 (Plasmodium falciparum [1]) of 6.40, a CC50 at 72 h [8] of 33 µM and a pEC50 (Plasmodium falciparum [2]) of 5.74. For the same compound, the pEC50 (Plasmodium falciparum [9]) was 5.77, the Activity (Plasmodium falciparum [10]) was “Active” and the solubility kinetic [4] was 1.5 µg/mL (≈ 3.22 µM). It also gave a solubility kinetic [5] of 1.5 µg/mL (≈ 3.22 µM), a pEC50 (Plasmodium falciparum [11]) of 6.08 and a pEC50 (Plasmodium falciparum [12]) of 6.34. The pEC50 (Plasmodium falciparum [13]) was 6.80, the pEC50 (Plasmodium falciparum [14]) was 6.18 and the pEC50 (Plasmodium falciparum [15]) was 5.96. The pEC50 (Plasmodium falciparum [16]) was 5.74, the pEC50 (Plasmodium falciparum [17]) was 5.32 and the pEC50 (Plasmodium falciparum [18]) was 5.62. The pEC50 (Plasmodium falciparum [19]) was 6.05, the pEC50 (Plasmodium falciparum [20]) was 5.80 and the pEC50 (Plasmodium falciparum [21]) was 5.70. It also gave a pEC50 (Plasmodium falciparum [22]) of 5.70, a pEC50 (Plasmodium falciparum [23]) of 5.70 and a pIC50 (Hemozoin) of 3.51. The “fold change (FC)” value [24] was 6.
For CCN(CC)CCCC(C)Nc1ccnc2cc(Cl)ccc12 (stereo unspecified) [CHLOROQUINE], the pEC50 (Plasmodium falciparum [1]) was 7.85, the CC50 at 72 h [8] was > 30 µM and the Activity (Plasmodium falciparum [25]) was “Active”. The Activity (Plasmodium falciparum [26]) was “Active”, the pEC50 (Plasmodium falciparum [9]) was 7.68 and the pIC50 (Hemozoin) was 4.72. For the same compound, the inhibition (Plasmodium falciparum [27]) was “Dde”, the inhibition (Plasmodium falciparum [28]) was “Dde” and the inhibition (Plasmodium falciparum [29]) was “Dde”. For the same compound, the inhibition (Plasmodium falciparum [30]) was “Dde”.
